Measured values reported in article PMC6487859 (Journal of the American Chemical Society, 2018).

How the values were obtained:
CDK12/13 = conditions: live HeLa S3 cells, 4 h; cyclin K as proxy
CDK7 [1] = target: T1, CDK7 (Homo sapiens, UniProt P50613); assay: target engagement pulldown, live HeLa S3 cells, THZ1-DTB; type: cell-based; conditions: 4 h, Western blot
PKN3 [2] = target: T2, PKN3 (Homo sapiens, UniProt Q6P5Z2); assay: as above; type: cell-based; conditions: 4 h, Western blot
PRKCQ [3] = target: T3, PRKCQ (Homo sapiens, UniProt Q04759); assay: as above; type: cell-based; conditions: 4 h, Western blot
PKN3 [4] = target: T2, PKN3; assay: in vitro PKN3 kinase assay; type: biochemical; conditions: for time-dependent inhibition of PKN3: fixed inhibitor concentration 1 μM, preincubation 0 to 120 min
In short: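 Enzyme was preincubated with test compound 30 min, then reacted 30 min at RT with 68 µM ATP plus 1 µCi [γ-32P]ATP. TCA stop, phosphocellulose capture, phosphoric-acid washes, scintillation counting. IC50 came from a 7-point dose-response. Time course used 1 µM compound with 0–120 min preincubation.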

PKN3 [5] = target: T2, PKN3; assay: PKN3 in vitro phosphorylation of candidate substrate synthetic peptides; type: biochemical; conditions: pretreatment 1 μM for 30 min
In short: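 Recombinant PKN3 (25 ng) was preincubated with test compound at 1 μM for 30 min. Reactions ran 1 h at 37 °C and were stopped with 1% acetic acid. Peptides were desalted and read by MALDI TOF/TOF. Percent phosphorylation was inferred from the loss of unphosphorylated signal against a no-ATP control; four replicates.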

[6] = target: glycogen synthase kinase 3B (GSK3B) at C14 (Homo sapiens, UniProt P49841); assay: CITe-Id, HeLa S3 lysates, THZ1-DTB; type: binding; conditions: competition with 2 μM THZ1-DTB
In short: (§1)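 Precleared on streptavidin resin 1 h at 4 °C, split four ways. DMSO or rising test-compound doses for 1 h at RT, then 2 µM desthiobiotin probe at 4 °C for 18 h. Urea denaturation, DTT/IAA, tryptic digest. Streptavidin-enriched probe peptides were iTRAQ-labelled for RP-SAX-RP LC–MS/MS. Slope of reporter ratios (vs DMSO) against concentration scored each cysteine. Hits exceeded 2 SD over the mean of 527 sites; biological replicates.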

PKN3 at C840 = PKN3 at C840 (Homo sapiens, UniProt Q6P5Z2); assay: CITe-Id, HeLa S3 lysates, THZ1-DTB; type: binding; conditions: competition with 2 μM THZ1-DTB
In short: as §1

[7] = system: cysteine residues across the proteome; assay: CITe-Id proteome-wide, HeLa S3 lysates; type: binding, human
In short: as §1

[8] = target: protein kinase C theta (PRKCQ) at C661 (Homo sapiens, UniProt Q04759); assay: CITe-Id, HeLa S3 lysates, THZ1-DTB; type: binding; conditions: competition with 2 μM THZ1-DTB
In short: as §1

CDK12 = CDK12 (Homo sapiens, UniProt Q9NYV4); assay: CITe-Id, HeLa S3 lysates, THZ1-DTB; type: binding; conditions: competition with 2 μM THZ1-DTB
In short: as §1

CDK13 = CDK13 (Homo sapiens, UniProt Q14004); assay: CITe-Id, HeLa S3 lysates, THZ1-DTB; type: binding; conditions: competition with 2 μM THZ1-DTB
In short: as §1

PRKCQ [9] = target: T3, PRKCQ; assay: SelectScreen kinase assay; type: biochemical; conditions: 10-dose titration
CDK7 [10] = target: T1, CDK7; assay: CITe-Id, HeLa S3 lysates, THZ1-DTB; type: binding; conditions: competition with 2 μM THZ1-DTB
In short: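 Aliquots pretreated with DMSO or increasing test compound concentrations for 1 h at RT, then 2 μM desthiobiotin probe for 18 h at 4 °C. Denatured, reduced, alkylated, trypsin-digested; probe peptides streptavidin-enriched, iTRAQ-labelled, LC–MS/MS. Cysteine reporter ratios versus the DMSO channel were regressed against concentration, and the slope was taken as the dose response.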

CYP1B1 = target: T4, CYP1B1 (Homo sapiens, UniProt Q16678); assay: CITe-Id, HeLa S3 lysates, THZ1-DTB; type: binding; conditions: competition with 2 μM THZ1-DTB
T4 sequence (Q16678 1-543): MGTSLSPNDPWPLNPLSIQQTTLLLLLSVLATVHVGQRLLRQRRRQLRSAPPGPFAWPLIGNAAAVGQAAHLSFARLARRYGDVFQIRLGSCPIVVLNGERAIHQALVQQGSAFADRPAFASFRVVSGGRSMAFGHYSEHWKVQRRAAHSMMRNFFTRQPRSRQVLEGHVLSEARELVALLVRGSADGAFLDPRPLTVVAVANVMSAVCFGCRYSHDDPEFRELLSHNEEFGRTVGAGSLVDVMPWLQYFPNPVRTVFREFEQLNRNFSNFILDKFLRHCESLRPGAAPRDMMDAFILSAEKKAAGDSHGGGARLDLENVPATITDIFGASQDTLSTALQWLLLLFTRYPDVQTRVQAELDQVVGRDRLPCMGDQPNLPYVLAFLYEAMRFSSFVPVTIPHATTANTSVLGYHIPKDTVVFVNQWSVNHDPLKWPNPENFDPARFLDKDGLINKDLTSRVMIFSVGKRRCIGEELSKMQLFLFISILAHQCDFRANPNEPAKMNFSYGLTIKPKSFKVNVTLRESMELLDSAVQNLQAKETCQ
In short: as §1

T1 sequence (P50613 2-346 limits assumed): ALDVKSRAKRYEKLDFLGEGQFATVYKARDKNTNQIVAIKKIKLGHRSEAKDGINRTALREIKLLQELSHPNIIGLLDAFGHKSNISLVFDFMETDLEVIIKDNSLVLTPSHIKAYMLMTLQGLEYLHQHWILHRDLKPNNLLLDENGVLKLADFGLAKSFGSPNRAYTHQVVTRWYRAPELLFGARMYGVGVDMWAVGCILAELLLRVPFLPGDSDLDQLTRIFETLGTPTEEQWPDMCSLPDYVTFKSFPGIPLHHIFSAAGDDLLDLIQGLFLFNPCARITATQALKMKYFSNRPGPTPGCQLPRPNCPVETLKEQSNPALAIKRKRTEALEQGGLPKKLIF
T1 sequence (P51946 whole entry partner): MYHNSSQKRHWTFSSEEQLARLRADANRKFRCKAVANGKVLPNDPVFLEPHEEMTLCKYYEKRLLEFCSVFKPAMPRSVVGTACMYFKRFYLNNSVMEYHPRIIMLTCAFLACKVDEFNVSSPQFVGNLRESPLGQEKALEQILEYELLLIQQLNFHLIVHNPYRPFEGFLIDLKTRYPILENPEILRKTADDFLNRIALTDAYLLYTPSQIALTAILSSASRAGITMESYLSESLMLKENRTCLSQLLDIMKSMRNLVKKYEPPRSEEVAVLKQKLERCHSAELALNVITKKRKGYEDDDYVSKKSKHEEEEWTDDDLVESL
T1 sequence (P51948 whole entry partner): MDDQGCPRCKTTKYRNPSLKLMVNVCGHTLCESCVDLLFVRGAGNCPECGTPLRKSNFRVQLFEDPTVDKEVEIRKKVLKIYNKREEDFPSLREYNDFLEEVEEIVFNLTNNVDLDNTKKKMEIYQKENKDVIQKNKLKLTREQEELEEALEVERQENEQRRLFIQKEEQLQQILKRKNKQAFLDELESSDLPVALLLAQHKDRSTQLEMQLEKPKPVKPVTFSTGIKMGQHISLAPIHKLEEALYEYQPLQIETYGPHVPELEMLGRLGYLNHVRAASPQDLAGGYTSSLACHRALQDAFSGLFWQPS
T2 sequence (Q6P5Z2 whole entry): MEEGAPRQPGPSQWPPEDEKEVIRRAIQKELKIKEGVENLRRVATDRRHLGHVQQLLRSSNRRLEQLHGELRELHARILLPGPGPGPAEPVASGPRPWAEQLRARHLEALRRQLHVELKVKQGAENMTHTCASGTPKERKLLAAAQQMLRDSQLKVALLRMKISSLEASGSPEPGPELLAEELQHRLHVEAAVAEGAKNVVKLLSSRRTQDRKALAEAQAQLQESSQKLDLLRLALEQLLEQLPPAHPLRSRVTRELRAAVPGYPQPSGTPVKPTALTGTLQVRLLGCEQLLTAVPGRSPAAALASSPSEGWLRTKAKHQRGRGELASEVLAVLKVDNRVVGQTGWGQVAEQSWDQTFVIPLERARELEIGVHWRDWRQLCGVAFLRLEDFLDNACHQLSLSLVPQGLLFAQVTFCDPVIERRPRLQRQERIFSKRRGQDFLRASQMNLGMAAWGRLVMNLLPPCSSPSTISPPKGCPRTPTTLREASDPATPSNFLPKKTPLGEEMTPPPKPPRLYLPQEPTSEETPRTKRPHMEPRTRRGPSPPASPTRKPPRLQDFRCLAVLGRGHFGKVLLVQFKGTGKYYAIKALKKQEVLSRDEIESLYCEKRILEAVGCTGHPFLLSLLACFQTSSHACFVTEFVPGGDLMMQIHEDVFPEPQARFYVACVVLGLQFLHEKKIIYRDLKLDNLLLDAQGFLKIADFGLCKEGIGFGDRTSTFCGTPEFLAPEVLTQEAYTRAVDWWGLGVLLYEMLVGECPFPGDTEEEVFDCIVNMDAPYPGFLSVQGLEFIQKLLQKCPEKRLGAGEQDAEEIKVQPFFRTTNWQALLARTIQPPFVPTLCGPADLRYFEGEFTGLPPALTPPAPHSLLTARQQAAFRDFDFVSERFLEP
Sequence of PKN3 at C840 (Q6P5Z2 whole entry): as above
T3 sequence (Q04759 whole entry): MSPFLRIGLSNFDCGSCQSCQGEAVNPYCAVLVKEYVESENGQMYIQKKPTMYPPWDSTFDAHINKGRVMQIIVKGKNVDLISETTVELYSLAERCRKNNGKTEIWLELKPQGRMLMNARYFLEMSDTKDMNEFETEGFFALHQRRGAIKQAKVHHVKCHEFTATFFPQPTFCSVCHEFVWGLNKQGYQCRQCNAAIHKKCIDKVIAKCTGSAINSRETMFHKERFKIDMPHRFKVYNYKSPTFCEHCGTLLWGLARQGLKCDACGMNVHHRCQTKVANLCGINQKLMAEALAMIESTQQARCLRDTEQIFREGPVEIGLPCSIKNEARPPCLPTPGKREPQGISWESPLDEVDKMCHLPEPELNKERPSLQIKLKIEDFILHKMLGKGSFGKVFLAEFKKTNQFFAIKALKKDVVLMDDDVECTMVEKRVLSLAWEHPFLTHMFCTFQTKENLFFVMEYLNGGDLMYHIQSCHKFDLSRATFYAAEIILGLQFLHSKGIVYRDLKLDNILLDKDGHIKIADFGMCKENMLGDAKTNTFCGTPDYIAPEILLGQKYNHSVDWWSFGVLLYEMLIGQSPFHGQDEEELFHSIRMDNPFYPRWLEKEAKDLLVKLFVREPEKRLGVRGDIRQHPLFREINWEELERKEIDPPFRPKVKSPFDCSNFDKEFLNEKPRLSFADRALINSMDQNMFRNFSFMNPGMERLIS
Sequence of protein kinase C theta (PRKCQ) at C661 (Q04759 whole entry): as above
Sequence of glycogen synthase kinase 3B (GSK3B) at C14 (P49841 whole entry): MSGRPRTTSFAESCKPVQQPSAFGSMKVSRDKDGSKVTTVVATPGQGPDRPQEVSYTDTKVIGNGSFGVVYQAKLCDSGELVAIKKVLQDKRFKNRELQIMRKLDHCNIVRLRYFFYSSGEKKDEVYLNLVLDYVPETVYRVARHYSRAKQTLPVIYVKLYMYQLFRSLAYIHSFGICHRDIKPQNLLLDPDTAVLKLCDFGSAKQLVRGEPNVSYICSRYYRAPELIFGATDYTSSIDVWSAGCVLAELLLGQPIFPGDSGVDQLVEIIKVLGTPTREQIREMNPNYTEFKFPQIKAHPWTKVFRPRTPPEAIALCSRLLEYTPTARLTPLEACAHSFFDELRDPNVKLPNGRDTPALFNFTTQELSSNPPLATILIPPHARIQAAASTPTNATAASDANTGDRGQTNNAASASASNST

SMILES	competition for CDK12/13 against THZ1-DTB pulldown (CDK12/13)	competition for CDK7 against THZ1-DTB pulldown (CDK7 [1])	competition for PKN3 against THZ1-DTB pulldown (PKN3 [2])	competition for PRKCQ against THZ1-DTB pulldown (PRKCQ [3])	time-dependent inhibition of PKN3 (PKN3 [4])	potency against PKN3 relative to THZ1 (fold less potent) (PKN3 [4]; fixed time-point format)	PKN3-mediated phosphorylation of EXOC2 (S432) peptide (PKN3 [5])	PKN3-mediated phosphorylation of LAD1 (S375) peptide (PKN3 [5])	competitive dose-response at GSK3B C14 [6]	competitive dose-response at PKN3 C840 (PKN3 at C840)	number of cysteine residues with dose-dependent competitive binding [7]	competitive dose-response at PRKCQ C661 [8]	competitive dose-response at CDK12 cysteine (CDK12)	competitive dose-response at CDK13 cysteine (CDK13)	potency against PRKCQ (PRKCQ [9])	competitive dose-response at CDK7 cysteine (CDK7 [10])	IC50 (PKN3 [4]; read-out: IC50 against PKN3, fixed time-point format, 30 min preincubation) [nM]	competitive dose-response at CYP1B1 (CYP1B1)
CN(C)CCCC(=O)Nc1ccc(C(=O)Nc2cccc(Nc3ncc(Cl)c(-c4c[nH]c5ccccc45)n3)c2)cc1 [THZ1-R]	competed poorly	competed poorly	competed poorly	competed poorly	did not show time-dependent inhibition	more than 50 fold												
CN(C)C/C=C/C(=O)Nc1ccc(C(=O)Nc2cccc(Nc3ncc(Cl)c(-c4c[nH]c5ccccc45)n3)c2)cc1 [THZ1]		strong competition			time dependent		partially blocked	partially blocked	dose-dependent THZ1 competitive binding	dose-dependent THZ1 competitive binding	eight	dose-dependent THZ1 competitive binding	dose-dependent competitive binding	dose-dependent competitive binding	weak potency	dose-dependent competitive binding	72	
CN(C)C/C=C/C(=O)Nc1ccc(C(=O)N2CCC[C@@H](Nc3ncc(Cl)c(-c4c[nH]c5ccccc45)n3)C2)cc1 [THZ531]									gaining some activity	little or no reactivity		little or no reactivity						little or no reactivity
